# Test results taken from ChEMBL document CHEMBL1152796, “Azole antimicrobial pharmacophore-based tetrazoles: synthesis and biological evaluation as potential antimicrobial and anticonvulsant agents” (Bioorg Med Chem, 2009).
# Activity calls are given as the source filed them. The calls are words filed in the database; no cut-off is given here.
# Tests used:
# Klebsiella pneumoniae [1] = test: Antibacterial activity against Klebsiella pneumoniae isolate after 24 to 48 hrs by twofold serial dilution method; format: functional
# Summary of the method: (§1)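 Broth microdilution in Müller–Hinton broth. DMSO stocks at 800 were diluted twofold from 400 down to 6.25. Wells received 10^6 CFU/mL bacterial suspension and were incubated at 36 °C for 24–48 h, with controls. MIC was read per well. Duplicate assays; run only for compounds giving inhibition zones ≥14 mm.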
# Bacillus subtilis [2] = test: Antibacterial activity against Bacillus subtilis NRRL B-14819 at 1 mg/mL after 24 hrs by agar diffusion method; format: functional; details: read-out: Diameter of inhibition zone
# Summary of the method: (§2)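 Agar disc diffusion: 5 mm sterile paper discs soaked in 1 mg/mL test solution in DMSO were placed on agar seeded with the organism, in triplicate, with a DMSO-only control. Bacterial plates were incubated at 37 °C for 24 h and fungal plates for 7 days. Read-out was the average inhibition-zone diameter in mm. Fungi were clinical isolates.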
# Trichophyton rubrum = test: Antifungal activity against Trichophyton rubrum isolate after 72 hrs by twofold serial dilution method; format: functional, organism-based
# Candida tropicalis = test: Antifungal activity against Candida tropicalis isolate after 72 hrs by twofold serial dilution method; format: functional, organism-based
# Staphylococcus aureus [3] = test: Antibacterial activity against Staphylococcus aureus ATCC 6538 after 24 to 48 hrs by twofold serial dilution method; format: functional; summary of the method: as §1
# Escherichia coli [4] = test: Antibacterial activity against Escherichia coli ATCC 25922 at 1 mg/mL after 24 hrs by agar diffusion method; format: functional; details: ATCC 25922, 24 h, read-out: Diameter of inhibition zone; summary of the method: as §2
# Candida albicans = test: Antifungal activity against Candida albicans isolate at 1 mg/mL after 7 days by twofold serial dilution method; format: functional; details: 168 h, read-out: Diameter of inhibition zone
# Escherichia coli [5] = test: Antibacterial activity against Escherichia coli ATCC 25922 after 24 to 48 hrs by twofold serial dilution method; format: functional; summary of the method: as §1
# Micrococcus luteus [6] = test: Antibacterial activity against Micrococcus luteus ATCC 21881 at 1 mg/mL after 24 hrs by agar diffusion method; format: functional; details: ATCC 21881, 24 h, read-out: Diameter of inhibition zone; summary of the method: as §2
# Aspergillus niger = test: Antifungal activity against Aspergillus niger isolate after 72 hrs by twofold serial dilution method; format: functional, organism-based
# Mus musculus [7] = test: Anticonvulsant activity in Wister albino mouse assessed as protection against maximal electroshock-induced seizures at 100 mg/kg, ip administered 30 mins before metrazole challenge measured after 30 mins; format: functional; details: route intraperitoneal
# Pichia kudriavzevii = test: Antifungal activity against Candida krusei isolate after 72 hrs by twofold serial dilution method; format: functional, organism-based
# Aspergillus fumigatus = test: Antifungal activity against Aspergillus fumigatus isolate at 1 mg/mL after 7 days by agar diffusion method; format: functional; details: 168 h, read-out: Diameter of inhibition zone; summary of the method: as §2
# Staphylococcus aureus [8] = test: Antibacterial activity against Staphylococcus aureus ATCC 6538 at 1 mg/mL after 24 hrs by agar diffusion method; format: functional; details: ATCC 6538, 24 h, read-out: Diameter of inhibition zone; summary of the method: as §2
# Klebsiella pneumoniae [9] = test: Antibacterial activity against Klebsiella pneumoniae isolate at 1 mg/mL after 24 hrs by agar diffusion method; format: functional; details: read-out: Diameter of inhibition zone; summary of the method: as §2
# Pseudomonas aeruginosa [10] = test: Antibacterial activity against Pseudomonas aeruginosa ATCC 27853 after 24 to 48 hrs by twofold serial dilution method; format: functional; summary of the method: as §1
# Mus musculus [11] = test: Anticonvulsant activity in Wister albino mouse assessed as protection against subcutaneous metrazole-induced seizures at 100 mg/kg, ip administered 30 mins before metrazole challenge measured after 30 mins; format: functional; details: route intraperitoneal
# Summary of the method: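 Wistar albino mice, either sex, 25–30 g, 3 months old, in groups of six. Compounds in DMSO were given ip at 30, 100 or 300 mg/kg; vehicle-only controls. After 30 min, metrazole 100 mg/kg in DMSO was injected sc at the posterior midline. Protection meant absence of any clonic spasm lasting ≥5 s; scored as protected/tested.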
# Pseudomonas aeruginosa [12] = test: Antibacterial activity against Pseudomonas aeruginosa ATCC 27853 at 1 mg/mL after 24 hrs by agar diffusion method; format: functional; details: ATCC 27853, 24 h, read-out: Diameter of inhibition zone; summary of the method: as §2
# Micrococcus luteus [13] = test: Antibacterial activity against Micrococcus luteus ATCC 21881 after 24 to 48 hrs by twofold serial dilution method; format: functional; summary of the method: as §1
# Bacillus subtilis [14] = test: Antibacterial activity against Bacillus subtilis NRRL B-14819 after 24 to 48 hrs by twofold serial dilution method; format: functional; summary of the method: as §1
SMILES,MIC (Klebsiella pneumoniae [1]) [µg/mL],MIC (Staphylococcus aureus [3]) [µg/mL],MIC (Escherichia coli [5]) [µg/mL],MIC (Pseudomonas aeruginosa [10]) [µg/mL],MIC (Micrococcus luteus [13]) [µg/mL],MIC (Bacillus subtilis [14]) [µg/mL],zone of inhibition at 1000 µg/mL (Bacillus subtilis [2]) [mm],Activity (Trichophyton rubrum),Activity (Candida tropicalis),zone of inhibition at 1000 µg/mL (Escherichia coli [4]) [mm],zone of inhibition at 1000 µg/mL (Candida albicans) [mm],zone of inhibition at 1000 µg/mL (Micrococcus luteus [6]) [mm],Activity (Aspergillus niger),Activity (Mus musculus [7]) [%],Activity (Pichia kudriavzevii),zone of inhibition at 1000 µg/mL (Aspergillus fumigatus) [mm],zone of inhibition at 1000 µg/mL (Staphylococcus aureus [8]) [mm],zone of inhibition at 1000 µg/mL (Klebsiella pneumoniae [9]) [mm],Activity (Mus musculus [11]) [%],zone of inhibition at 1000 µg/mL (Pseudomonas aeruginosa [12]) [mm]
Cc1cc(C)n(C(=O)COC(Cn2nnc(-c3ccccc3)n2)c2ccc(Cl)cc2)n1 (configuration not stated),100,12.5,50,100,50,25,≥ 14,inactive,inactive,≥ 14,≥ 14,≥ 14,inactive,0,inactive,≥ 14,≥ 14,≥ 14,0,≥ 14
CC1(C)S[C@@H]2[C@H](NC(=O)[C@H](N)c3ccccc3)C(=O)N2[C@H]1C(=O)O.O.O.O [AMPICILLIN TRIHYDRATE],12.5,6.25,6.25,12.5,12.5,12.5,,,,,,,,,,,,,,
O=C(O)COC(Cn1nnc(-c2ccccc2)n1)c1ccc(Cl)cc1 (configuration not stated),≥ 200,100,≥ 200,≥ 200,≥ 200,100,≥ 14,inactive,inactive,≥ 14,≥ 14,≥ 14,inactive,,inactive,≥ 14,≥ 14,≥ 14,,≥ 14
Clc1ccc(/C=C/n2nnc(-c3ccccc3)n2)cc1,≥ 200,100,100,≥ 200,≥ 200,≥ 200,≥ 14,inactive,inactive,≥ 14,≥ 14,≥ 14,inactive,,inactive,≥ 14,≥ 14,≥ 14,,≥ 14
CCOC(=O)COC(Cn1nnc(-c2ccccc2)n1)c1ccc(Cl)cc1 (configuration not stated),≥ 200,100,≥ 200,≥ 200,≥ 200,≥ 200,≥ 14,inactive,inactive,≥ 14,≥ 14,≥ 14,inactive,,inactive,≥ 14,≥ 14,≥ 14,,≥ 14
Sc1nnc(COC(Cn2nnc(-c3ccccc3)n2)c2ccc(Cl)cc2)n1-c1ccc(Cl)cc1 (configuration not stated),100,25,100,≥ 200,100,50,≥ 14,inactive,inactive,≥ 14,≥ 14,≥ 14,inactive,,inactive,≥ 14,≥ 14,≥ 14,,≥ 14
OC(Cn1nnc(-c2ccccc2)n1)c1ccc(Cl)cc1 (configuration not stated),,,,,,,,,,,,,,0,,,,,0,
NNC(=O)COC(Cn1nnc(-c2ccccc2)n1)c1ccc(Cl)cc1 (configuration not stated),≥ 200,100,≥ 200,≥ 200,≥ 200,≥ 200,,inactive,inactive,,,,inactive,,inactive,,,,,

# Continued, in another order:
MIC (Klebsiella pneumoniae [1]) [µg/mL],MIC (Staphylococcus aureus [3]) [µg/mL],MIC (Escherichia coli [5]) [µg/mL],MIC (Pseudomonas aeruginosa [10]) [µg/mL],MIC (Micrococcus luteus [13]) [µg/mL],MIC (Bacillus subtilis [14]) [µg/mL],SMILES,zone of inhibition at 1000 µg/mL (Bacillus subtilis [2]) [mm],Activity (Trichophyton rubrum),Activity (Candida tropicalis),zone of inhibition at 1000 µg/mL (Escherichia coli [4]) [mm],zone of inhibition at 1000 µg/mL (Candida albicans) [mm],zone of inhibition at 1000 µg/mL (Micrococcus luteus [6]) [mm],Activity (Aspergillus niger),Activity (Mus musculus [7]) [%],Activity (Pichia kudriavzevii),zone of inhibition at 1000 µg/mL (Aspergillus fumigatus) [mm],zone of inhibition at 1000 µg/mL (Staphylococcus aureus [8]) [mm],zone of inhibition at 1000 µg/mL (Klebsiella pneumoniae [9]) [mm],Activity (Mus musculus [11]) [%],zone of inhibition at 1000 µg/mL (Pseudomonas aeruginosa [12]) [mm]
≥ 200,100,100,≥ 200,100,100,O=C(COC(Cn1nnnc1Cc1ccccc1)c1ccc(Cl)cc1)N/N=C/c1ccc(Cl)cc1 (configuration not stated),≥ 14,inactive,inactive,≥ 14,≥ 14,≥ 14,inactive,50,inactive,≥ 14,≥ 14,≥ 14,50,≥ 14
≥ 200,50,100,≥ 200,100,50,O=C(COC(Cn1nnc(-c2ccccc2)n1)c1ccc(Cl)cc1)N/N=C/c1ccc(Cl)cc1 (configuration not stated),≥ 14,inactive,inactive,≥ 14,≥ 14,≥ 14,inactive,,inactive,≥ 14,≥ 14,≥ 14,,≥ 14
100,12.5,25,100,100,50,Clc1ccc(C(Cn2nnc(-c3ccccc3)n2)OCc2nnc(Nc3ccccc3)o2)cc1 (configuration not stated),≥ 14,inactive,inactive,≥ 14,≥ 14,≥ 14,inactive,,inactive,≥ 14,≥ 14,≥ 14,,≥ 14
≥ 200,100,≥ 200,≥ 200,≥ 200,≥ 200,O=C(COC(Cn1nnnc1Cc1ccccc1)c1ccc(Cl)cc1)NNC(=S)Nc1ccc(Cl)cc1 (configuration not stated),≥ 14,inactive,inactive,≥ 14,≥ 14,≥ 14,inactive,,inactive,≥ 14,≥ 14,≥ 14,,≥ 14
≥ 200,100,100,≥ 200,100,≥ 200,O=C(COC(Cn1nnnc1Cc1ccccc1)c1ccc(Cl)cc1)NNC(=S)Nc1ccccc1 (configuration not stated),≥ 14,inactive,inactive,≥ 14,≥ 14,≥ 14,inactive,,inactive,≥ 14,≥ 14,≥ 14,,≥ 14
